Data published in ChEMBL document CHEMBL4002590, “Design and Synthesis of a Pan-Janus Kinase Inhibitor Clinical Candidate (PF-06263276) Suitable for Inhaled and Topical Delivery for the Treatment of Inflammatory Diseases of the Lungs and Skin” (J Med Chem, 2017).

What was measured:
[1] = target: T1, Tyrosine-protein kinase JAK3 (Homo sapiens, UniProt P52333); assay: Inhibition of GST tagged human recombinant JAK3 catalytic domain expressed in baculovirus using peptide substrate preincubated for 60 mins followed by substrate addition and measured after 60 mins by microfluidic assay
T1 sequence (P52333 whole entry): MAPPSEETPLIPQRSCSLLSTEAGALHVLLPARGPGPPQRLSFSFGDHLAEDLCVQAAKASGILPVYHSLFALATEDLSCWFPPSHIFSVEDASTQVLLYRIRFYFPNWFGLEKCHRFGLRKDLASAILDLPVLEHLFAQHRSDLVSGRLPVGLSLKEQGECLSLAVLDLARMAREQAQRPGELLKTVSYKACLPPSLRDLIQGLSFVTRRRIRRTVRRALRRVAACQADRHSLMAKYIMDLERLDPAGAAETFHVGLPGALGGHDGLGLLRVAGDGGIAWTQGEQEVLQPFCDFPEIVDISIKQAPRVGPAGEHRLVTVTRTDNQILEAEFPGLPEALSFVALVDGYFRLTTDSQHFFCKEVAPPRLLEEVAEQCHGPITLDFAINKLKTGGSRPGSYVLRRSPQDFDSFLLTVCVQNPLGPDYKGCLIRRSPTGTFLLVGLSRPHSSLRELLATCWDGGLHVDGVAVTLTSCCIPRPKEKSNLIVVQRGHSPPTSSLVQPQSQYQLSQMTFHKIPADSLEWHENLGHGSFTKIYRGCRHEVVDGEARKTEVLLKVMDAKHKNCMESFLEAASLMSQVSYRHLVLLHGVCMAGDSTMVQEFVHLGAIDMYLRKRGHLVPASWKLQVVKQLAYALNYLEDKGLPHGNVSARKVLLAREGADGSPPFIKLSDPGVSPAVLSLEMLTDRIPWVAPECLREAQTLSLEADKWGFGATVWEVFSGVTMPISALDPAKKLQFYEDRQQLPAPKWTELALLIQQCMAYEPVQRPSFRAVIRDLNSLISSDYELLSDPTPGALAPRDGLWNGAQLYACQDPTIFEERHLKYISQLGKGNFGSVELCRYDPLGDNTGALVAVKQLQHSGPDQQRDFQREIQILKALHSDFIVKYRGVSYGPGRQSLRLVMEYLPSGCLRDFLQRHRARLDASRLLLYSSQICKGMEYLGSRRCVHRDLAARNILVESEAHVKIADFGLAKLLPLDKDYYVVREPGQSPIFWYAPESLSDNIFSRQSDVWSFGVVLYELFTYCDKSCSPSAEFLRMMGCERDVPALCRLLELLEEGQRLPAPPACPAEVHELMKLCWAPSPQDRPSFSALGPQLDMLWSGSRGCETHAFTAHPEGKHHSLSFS
Method in brief: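 Caliper microfluidic assay of peptide-substrate phosphorylation by the relevant JAK enzyme, run at 1 mM ATP; IC50 values are geometric means of at least three determinations.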

[2] = Chemical stability in pH 8 solution at 40 degC after 1 to 2 days; type: physicochemical; conditions: buffer
Method in brief: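 Hydrolytic stability followed over 1–2 days at pH 8.0 and 40 °C; percent degradation recorded.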

[3] = Drug metabolism in human liver microsomes assessed as UGT-mediated compound glucuronidation per mg protein in presence of microsomal activator Brij58 and cofactor UDPGA; type: ADME
Method in brief: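 Human liver microsomes supplemented with the activator Brij58 and cofactor UDPGA, NADPH omitted, to measure phase II glucuronidation turnover.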

[4] = target: Tyrosine-protein kinase JAK2 (Homo sapiens, UniProt O60674); assay: Inhibition of JAK2 homodimer in human whole blood assessed as inhibition of GM-CSF induced STAT5 phosphorylation preincubated for 45 mins followed by GM-CSF addition and measured after 20 mins by flow cytometric analysis
Tyrosine-protein kinase JAK2, sequence (O60674 whole entry): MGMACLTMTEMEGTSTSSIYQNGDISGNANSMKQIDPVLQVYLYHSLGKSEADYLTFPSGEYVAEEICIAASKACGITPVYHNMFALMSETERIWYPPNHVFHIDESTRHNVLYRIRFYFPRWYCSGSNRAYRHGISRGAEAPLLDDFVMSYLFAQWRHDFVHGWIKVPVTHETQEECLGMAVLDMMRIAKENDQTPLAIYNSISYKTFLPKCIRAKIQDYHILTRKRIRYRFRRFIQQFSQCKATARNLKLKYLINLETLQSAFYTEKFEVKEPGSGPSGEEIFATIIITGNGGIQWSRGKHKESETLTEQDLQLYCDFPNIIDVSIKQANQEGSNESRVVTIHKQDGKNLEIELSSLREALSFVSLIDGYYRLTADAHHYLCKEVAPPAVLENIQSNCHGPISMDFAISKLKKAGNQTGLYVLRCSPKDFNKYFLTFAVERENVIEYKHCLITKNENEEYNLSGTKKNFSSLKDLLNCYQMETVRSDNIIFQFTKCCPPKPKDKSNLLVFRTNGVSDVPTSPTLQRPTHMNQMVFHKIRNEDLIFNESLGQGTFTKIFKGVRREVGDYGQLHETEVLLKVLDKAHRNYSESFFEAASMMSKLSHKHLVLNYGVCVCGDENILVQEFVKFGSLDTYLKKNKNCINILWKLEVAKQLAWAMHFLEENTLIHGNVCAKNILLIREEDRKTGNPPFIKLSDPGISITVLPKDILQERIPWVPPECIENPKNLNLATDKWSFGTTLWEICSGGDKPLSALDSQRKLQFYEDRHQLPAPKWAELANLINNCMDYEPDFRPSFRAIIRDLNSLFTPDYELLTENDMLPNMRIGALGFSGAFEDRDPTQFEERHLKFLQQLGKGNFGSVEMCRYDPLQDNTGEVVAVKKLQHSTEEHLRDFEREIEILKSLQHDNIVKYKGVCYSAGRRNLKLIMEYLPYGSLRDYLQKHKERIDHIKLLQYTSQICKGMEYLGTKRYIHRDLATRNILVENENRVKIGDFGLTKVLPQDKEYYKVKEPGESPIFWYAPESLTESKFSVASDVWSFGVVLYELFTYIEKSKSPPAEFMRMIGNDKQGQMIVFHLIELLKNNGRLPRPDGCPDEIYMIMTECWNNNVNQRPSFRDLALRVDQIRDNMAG

[5] = Lipophilicity, logD of the compound by shake flask method; type: physicochemical; conditions: octanol/water
Method in brief: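 log D measured by the shake flask method.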

Rattus norvegicus = assay: Intrinsic clearance in rat at 0.5 mg/kg, iv; type: ADME, organism-based; conditions: in vivo
[6] = Volume of distribution at steady state in rat at 0.5 mg/kg, iv; type: ADME, organism-based; conditions: in vivo, read-out: Vdss
Canis familiaris [7] = assay: Unbound clearance in dog at 0.1 mg/kg, iv administered as 30 mins infusion; type: ADME, organism-based, Canis lupus familiaris; conditions: in vivo, 0.5 h
[8] = Terminal half life in dog at 0.1 mg/kg, iv administered as 30 mins infusion; type: ADME, organism-based, Canis lupus familiaris; conditions: in vivo, read-out: beta t1/2 (converted)
[9] = Plasma protein binding in rat at 0.5 mg/kg, iv; type: ADME, organism-based; conditions: read-out: PPB
Mus musculus [10] = assay: In vivo inhibition of JAK1/JAK2 in Balb/c mouse assessed as inhibition of IL-6 induced STAT3 phosphorylation in lungs at 10 ug, it pretreated for 15 mins followed by IL-6 stimulation measured after 30 mins by ELISA relative to control; type: functional
Method in brief: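 Intratracheal dosing in mouse, then IL-6 given i.t.; phosphorylated STAT3 quantified in lung. Percent inhibition ± 95% CI from the difference in geometric means between vehicle/IL-6 and vehicle/saline groups; N = 6.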

Mus musculus [11] = assay: In vivo inhibition of JAK2 homodimer in Balb/c mouse assessed as inhibition of GM-CSF induced STAT5 phosphorylation in blood at 100 ug, it for 12 consecutive days; type: functional
Method in brief: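 After i.t. dosing in mouse, GM-CSF-induced phosphorylated STAT5 measured in blood; percent inhibition ± 95% CI from geometric means versus vehicle groups; N = 3.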

[12] = target: Tyrosine-protein kinase Lck (Homo sapiens) (UniProt P06239); assay: Inhibition of recombinant human Lck kinase expressed in insect Sf21 cells at 10 uM using Ulight-Poly GAT[EAY(1:1:1)]n as substrate after 10 mins by LANCE assay
Tyrosine-protein kinase Lck (Homo sapiens), sequence (P06239 2-509 limits assumed): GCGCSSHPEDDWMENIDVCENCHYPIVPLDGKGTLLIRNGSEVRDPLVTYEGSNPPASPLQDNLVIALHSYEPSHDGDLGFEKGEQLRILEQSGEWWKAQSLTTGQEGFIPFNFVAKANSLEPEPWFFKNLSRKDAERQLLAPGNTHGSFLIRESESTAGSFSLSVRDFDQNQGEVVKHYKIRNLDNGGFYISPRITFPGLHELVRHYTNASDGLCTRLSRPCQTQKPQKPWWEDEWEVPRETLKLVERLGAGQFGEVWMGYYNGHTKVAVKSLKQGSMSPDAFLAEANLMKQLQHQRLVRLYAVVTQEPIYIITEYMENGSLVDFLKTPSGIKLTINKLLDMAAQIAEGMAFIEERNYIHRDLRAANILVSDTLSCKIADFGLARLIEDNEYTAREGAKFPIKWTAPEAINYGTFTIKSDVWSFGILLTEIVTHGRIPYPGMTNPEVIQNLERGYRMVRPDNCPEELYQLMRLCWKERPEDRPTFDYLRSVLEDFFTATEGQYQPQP
Method in brief: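 Single-point screen at 10 μM within a broad panel of radioligand binding and enzyme inhibition assays covering receptors, transporters, enzymes and ion channels.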

hERG (KCNH2) = hERG (KCNH2) (Homo sapiens, UniProt Q12809); assay: Inhibition of human ERG at 1 uM
hERG (KCNH2), sequence (Q12809 whole entry): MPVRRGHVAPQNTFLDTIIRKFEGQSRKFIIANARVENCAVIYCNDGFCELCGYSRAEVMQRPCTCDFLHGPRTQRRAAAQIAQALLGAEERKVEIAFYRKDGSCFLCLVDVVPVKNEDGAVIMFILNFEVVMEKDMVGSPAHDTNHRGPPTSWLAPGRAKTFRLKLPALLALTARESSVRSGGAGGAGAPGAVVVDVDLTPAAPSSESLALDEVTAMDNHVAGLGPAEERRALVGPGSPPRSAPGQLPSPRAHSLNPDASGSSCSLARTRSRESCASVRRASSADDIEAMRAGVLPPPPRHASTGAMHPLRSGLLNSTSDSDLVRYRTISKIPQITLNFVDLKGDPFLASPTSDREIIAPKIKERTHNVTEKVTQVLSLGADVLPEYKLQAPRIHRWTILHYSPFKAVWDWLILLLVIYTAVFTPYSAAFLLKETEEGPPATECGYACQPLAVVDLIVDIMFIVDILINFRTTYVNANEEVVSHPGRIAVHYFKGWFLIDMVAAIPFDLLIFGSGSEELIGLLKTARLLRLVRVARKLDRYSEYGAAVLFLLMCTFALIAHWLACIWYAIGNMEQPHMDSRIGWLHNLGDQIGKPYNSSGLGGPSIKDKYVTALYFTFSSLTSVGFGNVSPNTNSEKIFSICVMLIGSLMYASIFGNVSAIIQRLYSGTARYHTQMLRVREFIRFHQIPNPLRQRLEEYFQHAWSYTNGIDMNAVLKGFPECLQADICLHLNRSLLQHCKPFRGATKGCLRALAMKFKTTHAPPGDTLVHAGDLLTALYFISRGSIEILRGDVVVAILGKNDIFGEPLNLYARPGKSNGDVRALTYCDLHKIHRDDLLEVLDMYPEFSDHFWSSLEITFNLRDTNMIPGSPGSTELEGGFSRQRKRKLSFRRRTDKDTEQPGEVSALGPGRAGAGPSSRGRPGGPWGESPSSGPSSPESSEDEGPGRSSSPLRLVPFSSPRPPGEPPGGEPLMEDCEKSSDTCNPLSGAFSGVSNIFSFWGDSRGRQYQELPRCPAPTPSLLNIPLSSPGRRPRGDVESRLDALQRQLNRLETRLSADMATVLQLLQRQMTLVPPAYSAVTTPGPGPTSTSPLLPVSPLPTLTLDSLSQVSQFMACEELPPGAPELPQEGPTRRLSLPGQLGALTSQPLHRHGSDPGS
Method in brief: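 hERG potassium current measured with compound at 1 μM.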

Canis familiaris [13] = assay: Toxicity in iv dosed dog for 7 days; type: organism-based, Canis lupus familiaris; conditions: in vivo, 168 h
Method in brief: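 Exploratory 7-day intravenous toxicology studies in rat and dog; margins expressed over total plasma AUC relative to projected exposure at a 200 μg human lung dose.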

Salmonella typhimurium = assay: Genotoxicity in Salmonella typhimurium by Ames test; type: toxicity; conditions: salmonella enterica subsp. enterica serovar typhimurium
[14] = Chemical stability in pH 8 solution at 40 degC up to 6 weeks; type: physicochemical; conditions: buffer, pH 8, 1008 h
Janus Kinase (JAK) = Janus Kinase (JAK) (Homo sapiens, UniProt P52333+P23458+O60674+P29597)
JAK1/TYK2 (Homo sapiens) = JAK1/TYK2 (Homo sapiens) (UniProt P23458+P29597)
JAK2/JAK1 (Homo sapiens) = JAK2/JAK1 (Homo sapiens) (UniProt P23458+O60674)

With `CCc1cc(O)c(F)cc1-c1ccc2c(-c3nc4c([nH]3)CCN(C(=O)c3cnc(N5CCCCC5)cn3)C4)n[nH]c2c1` the IC50 [1] was 0.0599 µM, the Stability [2] was “Stable” and the Drug metabolism [3] was 129 µL/min. For the same compound, the IC50 [4] was 5.2 µM, the logD [5] was 3.9 and the CL (Rattus norvegicus) was 2.88 L/h/kg. The Vd [6] was 0.8 L/kg, the CL free (Canis familiaris [7]) was greater than 1080 L/h/kg and the half-life [8] was 2 h. For the same compound, the fraction unbound [9] was no more than 0.001, the “inhibition (INH)” value (Mus musculus [10]) was 100% and the “inhibition (INH)” value (Mus musculus [11]) was less than 50%. For the same compound, the inhibition [12] was greater than 50%, the inhibition at 1 µM (hERG (KCNH2)) was less than 1% and the Activity (Canis familiaris [13]) was “Non-Toxic”. For the same compound, the Activity (Salmonella typhimurium) was “Non-Toxic”, the Stability [14] was “Stable” and the T1/2 (Janus Kinase (JAK)) was greater than 6 h. The fIC50 (JAK1/TYK2 (Homo sapiens)) was 4.2 nM and the fIC50 (JAK2/JAK1 (Homo sapiens)) was 2.1 nM.
